Assay results pooled from the literature.
Compare with care: the assays were run in different laboratories.
Read-out: metabolic stability
Medium: liver microsomes

Compound	species	concentration	pH	microsomal CLint
N#Cc1ccc(C[C@H](Nc2c(Nc3ccc(Br)cc3)c(=O)c2=O)C(=O)N2CCc3ccccc32)cc1	rat	10 µM	pH 7.4	18.1 µL/min/mg
COCC(=O)N1CCC[C@H](C(=O)NCc2nc(-c3ccc(C)nc3)cs2)C1	male Sprague-Dawley rat	0.5 µM		6.3 µL/min/mg
CONC(=O)c1cccc2c1cc(C)n2-c1nc2c(c(NCc3ccccc3)n1)CCCN2	rat	1 µM	pH 7.4	413 µL/min/mg
N#Cc1ccc(C[C@H](Nc2nnc(-c3ccc(F)cc3)s2)C(=O)N2CCc3ccccc32)cc1	rat	10 µM	pH 7.4	35.9 µL/min/mg
Cc1[nH]c(C)c(S(=O)(=O)Nc2ccc(C(F)(F)F)c(Cl)c2)c1C(=O)N(C)C	rat			122 µL/min/mg
CCOc1c([C@H](C)n2nc(C)c3c(N)ncnc32)cc(Cl)c(F)c1[C@@H]1CNC(=O)C1	rat	0.5 µM	pH 7.4	2.4 µL/min/mg
N#Cc1ccc(C[C@H](Nc2nnc(-c3ccc(Br)cc3)o2)C(=O)N2CCc3ccccc32)cc1	rat	10 µM	pH 7.4	25.7 µL/min/mg
COCC(=O)N1CCC[C@H](C(=O)NCc2nc(-c3ccc(-c4ccccc4)cc3)cs2)C1	male Sprague-Dawley rat	0.5 µM		194 µL/min/mg
O=C1c2ccccc2C(=O)N1CCCN1CCN(C(c2ccc(F)cc2)c2ccc(F)cc2)CC1	rat	100 ng/mL		101 µL/min/mg
Cc1cccc(-c2nnc(N[C@@H](Cc3ccc(C#N)cc3)C(=O)N3CCc4ccccc43)o2)c1	rat	10 µM	pH 7.4	38.5 µL/min/mg
Cc1[nH]c(C)c(S(=O)(=O)Nc2ccc(C(F)(F)F)c(Cl)c2Cl)c1C(=O)N1CCC(F)(F)C1	rat			21.8 µL/min/mg
CN1CCC[C@H](OCC(=O)N2CCC[C@H](C(=O)NCc3nc(-c4ccc(C(F)(F)F)cc4)cs3)C2)C1	male Sprague-Dawley rat	0.5 µM		33 µL/min/mg
N#Cc1ccc(C[C@H](Nc2c(Nc3ccc(F)cc3)c(=O)c2=O)C(=O)N2CCc3ccccc32)cc1	rat	10 µM	pH 7.4	34.6 µL/min/mg
O=C(NCc1nc(-c2ccccc2)cs1)[C@H]1CCCN(C(=O)COCC(F)F)C1	male Sprague-Dawley rat	0.5 µM		85 µL/min/mg
COc1ccc(Cn2cc(CO[C@@H]3O[C@H]4[C@H](OC[C@H]4O)[C@H]3O)nn2)cc1	rat			< 14.4 µL/min/mg
COCC(=O)N1CCC[C@H](C(=O)NCc2nc(-c3ccc(OC)cc3)cs2)C1	male Sprague-Dawley rat	0.5 µM		39 µL/min/mg
O=C(Nc1ccc(OC(F)(F)Cl)cc1)c1cnc(N2CC[C@@H](O)C2)c(-c2ccn[nH]2)c1	rat	1 µM	pH 7.4	12.9 µL/min/mg
